According to publication PMC9053626 (RSC Advances, 2020):

Key:
4T1 cells = test: MTT cytotoxicity assay; format: cell-based, murine; details: Mus musculus
Method in brief: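 4T1 cells grown in 1640 medium with 5% FBS and 1% penicillin/streptomycin at 37 °C, 5% CO2. Seeded at 2000 cells/well for 24 h, then exposed to a range of test concentrations for 48 h or 72 h. Washed twice with cold PBS, given fresh medium plus MTT for 4 h, formazan dissolved in DMSO, A570 read. Inhibition rate calculated relative to untreated control absorbance.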

[1] = tested on: 4T1 cell tumor-bearing xenograft model; test: In vivo antitumor study and histological evaluation; set-up: species or system female BABL/c mice
Method in brief: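 Orthotopic 4T1 model: 0.1 mL of 4T1 cells (1 × 107 mL−1) injected into the fourth pair of breast pads. At 50–100 mm3 tumours, mice randomised into three groups (n = 6). Killed day 14; heart, liver, lung, spleen, kidney and tumour fixed in 10% formaldehyde for H&E.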

[2] = release medium vs anhydrous ethanol; cited from earlier work

Molecule `C[C@H]1[C@@H](O)O[C@@H]2O[C@@]3(C)CC[C@H]4[C@H](C)CC[C@@H]1[C@@]24OO3` [DHA-Sol, Dihydroartemisinin] has an IC50 (4T1 cells; 4T1, 48 h) of 2.31 ± 0.1 µM, an IC50 (4T1 cells; 4T1, 72 h) of 0.62 ± 0.02 µM and a tumor volume ([1]; after 14 days, i.v. 0.07 mmol DHA kg^−1 on days 1, 3, 5, 7, 9, saline group 3309.68 ± 441.61) of 867.27 ± 117.43 mm^3. The “body weight change versus saline group” value ([1]; end of the experiment, p > 0.1) was “a significant change in the body weight of rats was not observed”, the “survival of mice during the experiment” value ([1]; n = 6 per group, 0.07 mmol DHA kg^−1 i.v. five times) was “two mice treated with the DHA-Sol group died during the experiment” and the “stability of DHA in the release medium” value [2] was “degraded quickly in the release medium”.
